In the library only some 3.6% were active in any assay of this set; here they are far more common.
Yeast lifespan up: yeast lifespan extension; AID 775; actives 0.68% (n = 130,000); S. cerevisiae growth with nicotinamide, OD615; deaD strain in restrictive glucose medium; inhibition of the nicotinamide effect, % at 10 µM;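 active means inhibition above a set limit, placed 3 SD over the median of all compounds, cut at about 26% in these data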
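Assay system: engineered S. cerevisiae DeaD replicative-lifespan strain, galactose-grown log-phase cells; medium: restrictive CSMM-D dextrose medium; also added: nicotinamide, 1.5 mM, co-present with compound; schedule: 48 h compound exposure at 30 °C, humidified; detection: absorbance at 615 nm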
Yeast growth inh: chemicals that inhibit yeast BB579 growth in restrictive medium (lifespan-shortening candidates); S. cerevisiae BB579 growth, OD615, 48 h; inhibition, % at 10 µM; actives 0.51% (n = 140,000);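 active means inhibition above a set limit, 3 SD over the mean compound inhibition, cut at about 44% in these data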
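controls = amphotericin B 10 µg/mL, positive | assay system = DeaD yeast strain BB579 | schedule = 48 h compound exposure at 30 °C after 4 h preincubation | detection = OD615 turbidity measurement | medium = restrictive CSMM-D medium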
Phagocytosis inh: inhibitors of macrophage phagocytosis. J774A.1 macrophage IgG-bead phagocytosis, imaging. inhibition, % at 5 µM. actives 0.07% (n = 110,000);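 active means inhibition above the mean of the plate negative controls plus 5 SD, cut at about 13% in these data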;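 further: phagocytic index as fraction of beads internalized from green versus red external bead signal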
RAM network inh: blocks the yeast RAM network; S. cerevisiae dse1pr::URA3 reporter, 5-FOA growth OD615, 2 d; analog-sensitive cbk1-as2 kinase mutant strain; inhibition, % at 50 µM; actives 1.8% (n = 190,000);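 active means inhibition above a set limit, 3 SD over mean compound inhibition, cut at about 8.4% in these data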;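 further: inhibition rescues growth on 5-FOA so higher OD means more RAM inhibition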
Measles CPE: protection of cells from measles virus; Measles virus-infected cells, CPE protection, absorbance; protection (pct of control), % at 4 µM; actives 1.5% (n = 140,000); in the data active means protection mostly above about 24%, no sharp cut-off; inactive means mostly below about 26%
Of the large screens only hits and unclear results are named; the others gave an inactive call; [ ] = remark or other dose.

Cc1oc(-c2cccs2)nc1CN1CCC(c2ccccc2)CC1	none (no result: Yeast lifespan up, Yeast growth inh, Phagocytosis inh, Measles CPE)
CCCCC(=O)N(c1ccc(C(=O)O)cc1)c1nc(-c2ccc(Cl)cc2)c(CC)s1	none (no result: Yeast lifespan up, Yeast growth inh, Phagocytosis inh, Measles CPE)
C=C1C(=O)C=C2CN(C(=O)c3ccccc3)[C@@](Cc3ccc(F)cc3)(C(=O)OC)[C@@H]12	Yeast lifespan up 43 (no result: Phagocytosis inh)
NCCCC[C@@H]1NC(=O)c2cc([N+](=O)[O-])cc(I)c2SC[C@@H](C(=O)NCC(N)=O)NC(=O)CNC1=O	none (no result: Phagocytosis inh)
CCOCCn1c(=NC(=O)c2cc3ccccc3oc2=O)sc2cc(S(N)(=O)=O)ccc21	RAM network inh 8.9
Cc1cc(C)c2c(N=NN3CCCCC3)[nH]nc2n1	Yeast growth inh 85
CCc1c(C)nc2[nH]nc(NC(=O)C(F)(F)F)n2c1=O	Measles CPE 51
CC(C)(C)c1cc(NS(=O)(=O)c2ccc3c(c2)OCCO3)on1	none (no result: Phagocytosis inh)
CCOC(=O)c1c(NC(=O)CSc2nc3ccccc3c(=O)n2-c2ccc(F)cc2)sc(C(C)=O)c1C	Measles CPE 33
CC(C)OCCCNC(=O)c1c(N)n(/N=C/c2cccs2)c2nc3ccccc3nc12	RAM network inh 11
Cc1nn(CC(=O)NCc2ccc(-n3cccn3)cc2)c(C)c1[N+](=O)[O-]	none
N#C/C(=C(/O)COC(=O)CSc1ccc2ccccc2c1)c1nc2ccccc2[nH]1	none
COc1ccc(C2C(=O)c3ccccc3C2=O)cc1	Yeast lifespan up 32 (no result: Phagocytosis inh)
Cc1ccccc1NC(=O)c1cccc(OCc2c(C)noc2C)c1	none
Cc1cc(C)n2nc(-c3cccnc3)nc2n1	none
CCOc1ccccc1/C=C(/NC(=O)c1ccccc1)C(=O)NC(C)c1ccccc1 (stereo not given)	none
COc1ccccc1/C=C/C(=O)c1ccc(Cl)cc1	none (no result: Phagocytosis inh)
CCOC(=O)C1(CCOC)CCN(Cc2nc(C(C)C)cs2)CC1	none (no result: Yeast lifespan up, Yeast growth inh, Phagocytosis inh, Measles CPE)
CCOC(=O)c1c(-c2ccc(C)o2)csc1NC(=S)NC(=O)c1ccc(F)cc1	RAM network inh 11
COc1ccc(C2CC(c3cccs3)=NN2C(=O)CSc2nc3ccccc3s2)cc1 (stereo not given)	none
O=C(CCCn1c(=S)[nH]c2ccccc2c1=O)N1CCN(c2cccc(Cl)c2)CC1	Measles CPE 59
CCOC12NC(=O)CC(=O)N1C(c1ccccc1)=CS2 (stereo not given)	RAM network inh 9.9
COc1ccc(CCNC(=S)NCc2ccc(Cl)c(Cl)c2)cc1OC	none (no result: Yeast lifespan up, Yeast growth inh, Phagocytosis inh, Measles CPE)
CNC(=S)N/N=C(\C)c1ccc(N2CCOCC2)cc1	Yeast growth inh 70.4
CC1(C)CC(=O)C=C(N=CC2=C(O)CC(C)(C)CC2=O)C1	Measles CPE 52
COc1ccc(N(CC(=O)O)S(=O)(=O)c2ccc(OC)c(OC)c2)cc1	Yeast lifespan up 29
COc1ccc(Cl)cc1N(CC(=O)Nc1ccc2c(c1)OCCO2)S(C)(=O)=O	none
NC(=O)CC[C@@H]1NC(=O)[C@H](Cc2ccc(O)cc2)NC(=O)c2cc([N+](=O)[O-])cc(F)c2OCC[C@@H](C(N)=O)NC1=O	Measles CPE 31 (no result: Phagocytosis inh)
CCc1ccc2nc(N3C(=O)C(O)=C(C(=O)c4ccco4)C3c3cccs3)sc2c1 (stereo not given)	Yeast lifespan up 45 (no result: Phagocytosis inh)
COc1ccc(NC(=O)CC(NCCc2ccccc2)C(=O)O)c(OC)c1 (stereo not given)	none
CCOC(=O)c1c(NC(=S)Nc2ccccc2)sc(C)c1C	RAM network inh 9.6 (no result: Yeast lifespan up, Phagocytosis inh)
C/C(=N\OC(=O)NC1CCCCC1)c1sc(-c2ccccc2)nc1C	RAM network inh 10
CN(C)c1ccc(N/C=C/C(=O)c2ccco2)cc1	Phagocytosis inh 179
Cc1ccccc1C(=O)Nc1nnc(-c2cccnc2)o1	none (no result: Yeast lifespan up, Yeast growth inh, Phagocytosis inh, Measles CPE)
CC(C)C(NS(=O)(=O)c1cc(C(=O)O)ccc1Cl)C(=O)O (stereo not given)	none (no result: Yeast lifespan up, Yeast growth inh, Phagocytosis inh, Measles CPE)
O=C(OCn1ncc(Cl)c(Cl)c1=O)c1ccc(F)cc1	Yeast growth inh 45 (no result: Phagocytosis inh)
CCCCOc1ccccc1NC(=O)c1ccco1	none
Cc1[nH]n(-c2ccccc2)c(=O)c1C(c1cccc([N+](=O)[O-])c1)c1c(C)[nH]n(-c2ccccc2)c1=O	Yeast lifespan up 30
CCOC(=O)C1CCCN(c2oc(-c3ccc(OC)cc3)nc2C#N)C1 (stereo not given)	RAM network inh 8.8 (no result: Yeast lifespan up, Yeast growth inh, Phagocytosis inh, Measles CPE)
Cc1cnn(C(=O)c2cc(-c3ccccc3)nc3ccccc23)c1	none
Cn1c(N)c(C(=O)COC(=O)c2cc(-c3ccccc3)nc3ccccc23)c(=O)n(Cc2ccccc2)c1=O	Yeast lifespan up 30 (no result: Phagocytosis inh)
O=C(Nc1ccc(NC(=O)C2CC2)nc1)c1cccs1	Measles CPE 57
Cc1ccc(-c2noc(C3CCCN(S(=O)(=O)c4ccc5ccccc5c4)C3)n2)o1 (stereo not given)	none
COc1ccc(C(=O)Cc2cc(OC)c(OC)cc2C(=O)c2ccccc2F)cc1OC	none (no result: Yeast lifespan up, Yeast growth inh, Phagocytosis inh, Measles CPE)
COc1ccc(CSc2nnc(Cc3sc(-c4ccccc4)nc3-c3ccccc3)o2)cc1	RAM network inh 9.6
Cc1cc(Oc2ccc(Br)cc2)nc(SCC(=O)c2ccccc2)n1	none
O=C(COc1ccccc1Br)NCc1ccccn1	Measles CPE 63
COC(=O)[C@@]1(Cc2ccc(OC)cc2)[C@@H]2C(=CC(=O)[C@H]2CC(=O)C(=O)N(C)C)CN1C(=O)c1ccccc1	none (no result: Phagocytosis inh)
CC1=NOC(=O)/C1=C\c1ccc2c(c1)OCO2	none (no result: Yeast lifespan up, Yeast growth inh, Phagocytosis inh, Measles CPE)
CCSc1cc(N2CCOCC2)nc(-c2ccc(Cl)cc2)n1	RAM network inh 11
O=C(Nc1cccc2ncccc12)c1ccc(OCc2ccccc2)cc1	none (no result: Yeast lifespan up, Yeast growth inh, Phagocytosis inh, Measles CPE)
S=C(NCc1ccncc1)Nc1cccc(Cl)c1	none
O=C(CNC(=S)N(Cc1ccccc1)Cc1ccccc1F)NCCc1ccccc1	RAM network inh 11.4 (no result: Yeast lifespan up, Yeast growth inh, Phagocytosis inh, Measles CPE)
CCCn1c(CCC(=O)Nc2ccccc2Cc2ccccc2)nc2cc(S(=O)(=O)N3CCOCC3)ccc21	none (no result: Phagocytosis inh)
CN(CCOC(=O)c1ccc2c(c1)OCCO2)Cc1ccccc1	none
O=C(c1cccnc1)N1CCN(c2c(Cl)cccc2[N+](=O)[O-])CC1	none
O=C(c1cc(-c2ccco2)on1)N1CCc2ccccc2C1	Measles CPE 69
O=S(=O)(NC1CC2CCC1C2)c1ccc(Br)s1 (stereo not given)	Yeast growth inh 98
CSc1nc(C)c(Oc2ccccc2)c(=O)n1C	none
S=C(Nc1ccc2cn[nH]c2c1)Nc1ccccc1Cl	Yeast lifespan up 37
CCN(CC)N=Nc1[nH]nc2nc(C)cc(C)c12	Yeast growth inh 78
CC1(C(=O)Oc2ccccc2)Cc2ccccc2C(=O)O1 (stereo not given)	none (no result: Yeast lifespan up, Yeast growth inh, Phagocytosis inh, Measles CPE)
Cc1c(C#N)sc(C(N)=O)c1C	none (no result: Yeast lifespan up, Yeast growth inh, Phagocytosis inh, Measles CPE)
Cc1ccc(NC(=O)c2cncc(Br)c2)c([N+](=O)[O-])c1	none (no result: Phagocytosis inh)
CC(=O)c1ccc(-n2c(CCC(=O)O)ccc2-c2cccs2)cc1	RAM network inh 9.7 (no result: Phagocytosis inh)
CC1=C(C)CC(C(=O)NCCc2ccccc2)C(C(=O)O)C1 (stereo not given)	none
C=CCC(C=C)[N+]1(CC(=O)OC)CCCCC1 (stereo not given)	none (no result: Yeast lifespan up, Yeast growth inh, Phagocytosis inh, Measles CPE)
Cc1cc(Oc2ccc3ccccc3c2)nc(SCC(=O)c2ccccc2)n1	RAM network inh 11

Compound activity deposited in PubChem BioAssay by several laboratories.
